FID counter: displaces DNA intercalator in HCV helicase counter-screen; 290,000 compounds, 0.17% hits; DNA fluorescent intercalator displacement, fluorescence; inhibition, % at 7.9 µM; in the data active means inhibition above about 37%;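 further: 0% = vehicle and 100% = reference compound; higher means more ethidium bromide displaced from hairpin DNA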
SR-BI DiI-HDL act: enhances SR-BI lipid uptake from DiI-HDL; CHO ldlA[mSR-BI] cells, DiI-HDL uptake fluorescence, 3 h; 100 = double the neutral-control signal; 320,000 compounds, 0.096% hits; AID 504775; activation, % at 12.5 µM;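 active means mean replicate activation of at least 60% and every replicate at or above 60%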;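 further: 0% = median plate neutral-control signal and 100% = twice that signal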
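Material: SR-BI-overexpressing, LDLR-lacking CHO cells | Dosing: Single compound concentration, delivered by pin transfer | Probe or stimulus: Labelled HDL, 10 µg/mL | Signal: Bottom-read cell fluorescence after medium removal, ex 550/em 595 nm | Schedule: 3 h, 37 °C | Evaluation: HDL uptake via cellular fluorescence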
SR-BI HDL uptake: blocks mouse SR-BI lipid uptake from DiI-HDL | Q61009 | inhibition, % at 12.5 µM | 320,000 compounds, 0.96% hits | ldlA[mSR-BI] CHO cells, DiI-HDL uptake fluorescence, 3 h;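 active means mean replicate inhibition of at least 70% and a set share of replicates each scoring 70 or more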;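 further: 0% = median of neutral control wells and 100% = median of positive control wells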
Kir21 block: Kir2.1 (mouse) channel inhibition | P35561 | HEK293-Kir2.1, FluxOR thallium flux fluorescence; hits give low values | B-score at 10 µM | 310,000 compounds, 0.85% hits;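 active means fluorescence ratio B-score at or below minus 3 SD of library scores, with starting-brightness B-score within 2 SD, cut at about -4.2 in these data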;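 further: channel flux triggered by added potassium and thallium sulfate stimulus; B-score of peak minus minimum fluorescence over baseline after thallium stimulus; more negative B-score means stronger Kir2.1 block with less thallium influx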
ANO1 block: blocks the mouse calcium-activated chloride channel TMEM16A. Q8BHY3. HEK293 TMEM16A/YFP iodide influx fluorescence, ionomycin. normalized B-score (activity score, 25-100; higher = stronger inhibition) at 10 µM. 310,000 compounds, 1.2% hits. AID 588511;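 active means ratio plate-corrected score three or more library SD toward inhibition, starting fluorescence score within five deviations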;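 further: score derived from kinetic fluorescence span divided by baseline fluorescence per well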
TMEM16A act: activates or potentiates the mouse TMEM16A chloride channel; Q8BHY3; HEK293 TMEM16A/YFP-H148Q/I152L, iodide quench fluorescence; hits give low values; AID 623877; 340,000 compounds, 0.3% hits; B-score at 10 µM;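 active means fluorescence-ratio B-score plate-corrected deviation score at least 3 library SD below zero, with starting fluorescence score within 5 deviations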;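 further: channel opened by trigger with iodide after compound preincubation; score built on the fluorescence ratio of max minus min over baseline; more negative score means more quench and so TMEM16A activation or potentiation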
An asterisk follows results filed as active; i = inactive; ? = inconclusive; . = not tested or not shown. Most compounds without a hit are left out; they make up all but 3% or so of the library.

SMILES	FID counter	SR-BI DiI-HDL act	SR-BI HDL uptake	Kir21 block	ANO1 block	TMEM16A act
CCOC(=O)/C(=C\C=C1/Sc2cc(OCC)c(OCC)cc2N1CC)C(C)=O	-14	-78	78*	-16	i	i
OCC1(CCOc2ccccc2)CCN(Cc2cc(Cl)ccc2O)CC1	17	0	0	-4.6*	i	i
CC(C)(C)C(=O)NC(=S)NNC(=O)c1ccc(Cl)cc1Cl	-7	.	.	0.02	100*	i
CON=C(C(=O)NC1C(=O)N2C(C(=O)O)=C(CSc3nc(=O)c(=O)[nH]n3C)CSC12)c1csc(N)n1 (configuration not stated)	.	5	-5	.	.	i
COc1ccc(CC(=O)n2[nH]c(=O)cc(C)c2=O)cc1OC	-11	9	-9	-1.1	i	i
CC(C)N(C(=O)[C@H]1C[C@H](CC(=O)NCCN2CCOCC2)C(=O)N2CCc3c([nH]c4cc(CCC(=O)N(C)C)ccc34)[C@]12C)C(C)C	.	5	-5	.	.	.
Cc1cc(C)c(S(=O)(=O)Nc2ccccn2)c(C)c1	-3	24	-24	-0.31	i	i
Cc1ccc(N=C2NC(=O)/C(=C/c3cn(C)c4ccccc34)S2)cc1C	-11	-81	81*	.	i	i
Cc1c(/C=N/NC(=O)C(NC(=O)c2ccc3c(c2)OCO3)C(C)C)c2ccccc2n1C (configuration not stated)	-13	-42	42	1.6	i	-5.7*
COCCN(C(=O)Cn1nnc2ccccc21)C(C(=O)NC1CCCC1)c1ccc(OC)cc1OC (configuration not stated)	-32	12	-12	0.71	i	i
COc1cc(NC(=O)c2ccc(Br)o2)ccc1NC(=O)c1ccccc1Cl	-24	-83	83*	-0.16	i	i
CCOC(=O)C1=C(C)c2ccccc2N(C(=O)OC)C1(C)C(=O)OCC (configuration not stated)	.	14	-14	.	.	i
CSCc1ccc(C(=O)N2CCCC(Nc3ccc4c(c3)OCCO4)C2)o1 (configuration not stated)	-24	2	-2	0.76	i	i
CCC(C(=O)OCC(=O)Nc1ccc(SC(F)F)cc1)c1ccccc1 (configuration not stated)	-3	-7	7	0.14	.	i
COc1ccc(CCNC(=O)CCSc2nc(-c3ccco3)cc(C(F)(F)F)n2)cc1OC	-5	-47	47	-4.4*	i	i
N#C/C(=C\c1ccc(O)c(O)c1)C(=O)N1CCc2ccccc21	.	-3	3	.	25*	i
O=C(c1ccccc1)N1N=C(C(F)(F)F)CC1(O)c1ccc(F)cc1 (configuration not stated)	-27	.	.	-2.2	100*	i
CCc1c(C#N)c(SCCC(=O)Nc2ccc(C)cc2)nc2c1C(=O)CC(C)(C)C2	-1	-73	73*	0.04	i	i
CC(C)C[C@H](NC(=O)N1CCn2c1nc1ccccc12)C(=O)NC1CCCCC1	-44	8	-8	-0.68	i	i
O=C(C1=C[C@@H](c2ccc(Br)cc2)C[C@@H](OCc2ccc(CO)cc2)O1)N1CCN(Cc2ccccc2)CC1	-20	63*	-63	-0.56	i	i
Cc1ccc(CN2C(=O)CSc3ccc(C(=O)NCCN4CCOCC4)cc32)cc1	43*	14	-14	-0.1	i	i
CCc1ccc(CNC(=O)CCC(=O)n2ncc3cc(C)ccc32)cc1	-19	5	-5	0.06	i	-8.8*
COc1ccccc1NC(=O)c1ccc(NC(=O)c2cc3c(s2)CCC3)cc1	1	-73	73*	0.16	i	i
COc1ccc(CC(=O)Nc2c3c(nn2C(C)(C)C)CS(=O)(=O)C3)cc1	-6	4	-4	0.46	i	i
CCN1CCN(CCCNC(=O)CCC(=O)N2CC(C)Oc3ccc(C)cc32)CC1 (configuration not stated)	0	10	-10	0.6	i	i
SMILES	FID counter	SR-BI DiI-HDL act	SR-BI HDL uptake	Kir21 block	ANO1 block	TMEM16A act
Cc1ccc(C(=O)N2CCCC(C(=O)c3cc(F)ccc3F)C2)s1 (configuration not stated)	-5	.	.	-5*	i	i
NS(=O)(=O)c1ccc(CCNC(=O)COC(=O)C2CCC2)cc1	-3	26	-26	0.62	i	-4.6*
Cc1c(NC(=O)Nc2ccc(Cl)c(Cl)c2)sc(=S)n1C	3	-90	90*	2	i	i
N=c1n(CCN2CCCCC2)c2ccccc2n1CC(=O)c1ccc(Cl)c(Cl)c1	17	.	.	-4.8*	i	i
CCc1cc(=O)oc2cc(OCC(=O)N3CCC[C@H]3C(=O)O)ccc12	95*	1	-1	-0.05	i	i
CCc1ccc(CNc2ccc3c(c2)ncn3C(C)(C)C)cc1	-13	-18	18	-1.2	i	i
COc1ccccc1CNc1cc(CSc2ccc(Cl)cc2)nc(C)n1	-2	9	-9	-2.2	25*	i
COc1ccccc1CNC(=O)COC(=O)c1cc(=O)c2ccccc2o1	.	10	-10	.	.	i
COc1cc([N+](=O)[O-])cc(/C=C2/SC(=S)N(Cc3ccccc3)C2=O)c1O	41*	-4	4	-1.6	i	i
O=C(c1ccccc1)c1ccc(N2CCN(C(=O)c3cccc(F)c3F)CC2)c(F)c1	-45	-71	?	-0.06	i	i
CC(C)(C)[C@@H]1CCC(=O)N(CC[C@H](Sc2ccc(Br)cc2)c2ccccc2)CC1	.	-82	82*	.	.	i
Fc1ccc(NC(=S)NCc2cccnc2)cc1	1	14	-14	-0.26	i	-7*
NC(=O)CCC(NS(=O)(=O)c1ccc(Cl)cc1)C(=O)NCc1ccccc1 (configuration not stated)	1	.	.	0.9	i	.
Cc1cc(C(=O)NNC(=O)COc2ccccc2Cl)n[nH]1	-9	3	-3	-1.1	i	i
COc1ccc(N2C(=NC(=O)C3CC3)SC3CS(=O)(=O)CC32)cc1Cl (configuration not stated)	-7	12	-12	1.5	i	i
CN(Cc1cccc(-n2cccn2)c1)C(=O)CCc1nnc(C2CCCCC2)o1	-40	4	-4	-0.72	i	-6.4*
O=C(c1ccc(OC2CCN(Cc3cccc(F)c3)CC2)cc1)N1CCCCC1	-3	-51	51	-2	i	i
COc1cccc(C2CNC3(CCCC(C)C3)c3[nH]c4ccccc4c32)c1OC (configuration not stated)	24	-28	28	-4.5*	i	i
Cc1nc2c(-c3ccc(F)cc3)c(C)nn2c(C)c1CCC(=O)Nc1ccc(F)cc1F	-3	-75	75*	0.33	i	i
